# Assay results as given in the M2OR odorant receptor database.
# Tests used:
# Details in all cases: stereoisomer not certain
# UniProt Q924H8 = molecular target: T1, UniProt Q924H8
# T1 sequence (whole entry): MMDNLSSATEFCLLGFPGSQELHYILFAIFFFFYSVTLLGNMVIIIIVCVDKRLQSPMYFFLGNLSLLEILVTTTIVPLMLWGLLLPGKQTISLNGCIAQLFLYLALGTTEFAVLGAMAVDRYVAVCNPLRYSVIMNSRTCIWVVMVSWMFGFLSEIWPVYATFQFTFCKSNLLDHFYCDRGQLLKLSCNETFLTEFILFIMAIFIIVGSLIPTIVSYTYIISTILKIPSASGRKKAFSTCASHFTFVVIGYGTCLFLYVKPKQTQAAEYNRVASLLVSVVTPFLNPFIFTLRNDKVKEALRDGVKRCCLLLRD
# Summary of the method: (§1)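 Transient luciferase assays in mammalian cell lines were common, though methods varied by source. The values come from published papers and their supplementary material, with extra details from the original authors when needed. Responsive refers to a measured signal the original authors judged statistically different from baseline, and non-responsive (inactive) to the remainder.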
# UniProt Q99NH4 = molecular target: T2, UniProt Q99NH4
# T2 sequence (whole entry): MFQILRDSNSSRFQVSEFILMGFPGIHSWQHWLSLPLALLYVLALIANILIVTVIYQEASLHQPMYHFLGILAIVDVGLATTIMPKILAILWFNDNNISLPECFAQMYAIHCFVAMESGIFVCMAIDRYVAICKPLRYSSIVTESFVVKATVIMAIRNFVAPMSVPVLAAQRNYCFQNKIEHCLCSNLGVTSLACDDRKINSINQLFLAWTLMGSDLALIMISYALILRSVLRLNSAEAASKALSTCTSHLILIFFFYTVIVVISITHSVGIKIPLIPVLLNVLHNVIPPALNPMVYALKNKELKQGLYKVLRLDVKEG
# Summary of the method: as §1
# UniProt Q9EPN9 = molecular target: T3, UniProt Q9EPN9
# T3 sequence (whole entry): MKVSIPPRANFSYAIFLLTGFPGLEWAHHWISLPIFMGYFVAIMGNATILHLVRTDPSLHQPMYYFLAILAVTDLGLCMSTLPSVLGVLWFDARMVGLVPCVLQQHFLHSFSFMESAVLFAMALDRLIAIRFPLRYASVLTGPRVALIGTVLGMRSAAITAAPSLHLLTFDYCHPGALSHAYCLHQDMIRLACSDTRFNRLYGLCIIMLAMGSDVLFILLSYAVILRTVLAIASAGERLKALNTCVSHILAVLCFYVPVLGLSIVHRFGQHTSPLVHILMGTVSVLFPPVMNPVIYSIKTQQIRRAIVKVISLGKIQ
# Summary of the method: as §1
# UniProt Q9R0K2 = molecular target: UniProt Q9R0K2
# Summary of the method: as §1
# UniProt Q9WU86 = molecular target: T4, UniProt Q9WU86
# T4 sequence (whole entry): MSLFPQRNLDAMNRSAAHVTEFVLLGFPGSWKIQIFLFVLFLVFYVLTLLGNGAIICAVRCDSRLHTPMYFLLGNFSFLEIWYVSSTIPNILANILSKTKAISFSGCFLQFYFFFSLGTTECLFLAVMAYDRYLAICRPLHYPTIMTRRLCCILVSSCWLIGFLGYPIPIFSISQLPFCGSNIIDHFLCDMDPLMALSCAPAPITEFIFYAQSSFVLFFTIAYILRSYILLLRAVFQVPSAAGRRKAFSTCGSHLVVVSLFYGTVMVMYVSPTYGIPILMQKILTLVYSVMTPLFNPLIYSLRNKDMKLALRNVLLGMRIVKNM
# Summary of the method: as §1
# UniProt Q9WVD9 = molecular target: UniProt Q9WVD9
# Summary of the method: as §1
# UniProt Q9WVN5 = molecular target: T5, UniProt Q9WVN5
# T5 sequence (whole entry): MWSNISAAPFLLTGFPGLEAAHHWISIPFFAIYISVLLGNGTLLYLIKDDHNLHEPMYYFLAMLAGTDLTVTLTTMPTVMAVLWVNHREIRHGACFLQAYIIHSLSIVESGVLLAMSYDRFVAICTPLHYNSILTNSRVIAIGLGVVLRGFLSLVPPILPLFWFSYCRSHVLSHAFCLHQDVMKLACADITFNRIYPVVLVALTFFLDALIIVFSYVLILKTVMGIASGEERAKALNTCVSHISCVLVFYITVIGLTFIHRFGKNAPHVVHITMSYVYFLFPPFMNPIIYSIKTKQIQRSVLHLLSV
# Summary of the method: as §1
# UniProt Q924X8 = molecular target: T6, UniProt Q924X8
# T6 sequence (whole entry): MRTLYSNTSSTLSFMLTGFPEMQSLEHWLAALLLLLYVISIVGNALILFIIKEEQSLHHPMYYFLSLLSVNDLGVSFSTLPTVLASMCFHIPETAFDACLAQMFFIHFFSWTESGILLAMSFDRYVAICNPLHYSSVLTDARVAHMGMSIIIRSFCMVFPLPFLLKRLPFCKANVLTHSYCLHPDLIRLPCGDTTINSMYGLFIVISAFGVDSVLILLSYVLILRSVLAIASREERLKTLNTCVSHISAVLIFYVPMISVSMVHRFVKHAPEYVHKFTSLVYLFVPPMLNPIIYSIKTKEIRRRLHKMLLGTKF
# Summary of the method: as §1
# UniProt Q9WU94 = molecular target: T7, UniProt Q9WU94
# T7 sequence (whole entry): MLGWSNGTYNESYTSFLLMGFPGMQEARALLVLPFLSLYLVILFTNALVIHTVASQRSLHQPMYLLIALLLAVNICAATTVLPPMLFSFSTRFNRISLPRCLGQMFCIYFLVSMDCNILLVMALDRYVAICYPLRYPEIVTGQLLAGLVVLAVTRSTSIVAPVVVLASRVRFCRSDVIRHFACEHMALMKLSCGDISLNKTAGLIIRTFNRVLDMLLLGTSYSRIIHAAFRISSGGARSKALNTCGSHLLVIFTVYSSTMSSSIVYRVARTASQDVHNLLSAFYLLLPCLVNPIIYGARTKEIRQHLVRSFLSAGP
# Summary of the method: as §1
# UniProt Q9WVD7 = molecular target: T8, UniProt Q9WVD7
# T8 sequence (whole entry): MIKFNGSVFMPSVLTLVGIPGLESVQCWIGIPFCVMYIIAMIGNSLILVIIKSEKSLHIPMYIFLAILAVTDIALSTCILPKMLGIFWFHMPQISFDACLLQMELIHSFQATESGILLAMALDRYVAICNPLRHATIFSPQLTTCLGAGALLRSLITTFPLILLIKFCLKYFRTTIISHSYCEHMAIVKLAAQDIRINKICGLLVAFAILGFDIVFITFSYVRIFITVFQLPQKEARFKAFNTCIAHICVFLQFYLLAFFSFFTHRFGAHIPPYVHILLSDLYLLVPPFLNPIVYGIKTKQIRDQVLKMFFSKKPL
# Summary of the method: as §1
# UniProt Q9EQB5 = molecular target: UniProt Q9EQB5
# Summary of the method: as §1
# 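Note: active if original authors judged signal statistically different from baseline.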
# UniProt Q9WVD9, sequence (Q9WVD9 as listed by the source): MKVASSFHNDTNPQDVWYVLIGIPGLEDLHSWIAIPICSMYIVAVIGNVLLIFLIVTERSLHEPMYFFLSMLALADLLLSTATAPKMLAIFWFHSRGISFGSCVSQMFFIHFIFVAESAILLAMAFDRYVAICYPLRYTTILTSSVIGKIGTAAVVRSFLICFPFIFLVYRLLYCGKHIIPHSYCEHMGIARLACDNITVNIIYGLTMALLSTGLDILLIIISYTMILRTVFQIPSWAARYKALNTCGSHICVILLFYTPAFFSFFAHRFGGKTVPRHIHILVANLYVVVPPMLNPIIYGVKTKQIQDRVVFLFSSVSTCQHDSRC
# UniProt Q9R0K2, sequence (Q9R0K2 as listed by the source): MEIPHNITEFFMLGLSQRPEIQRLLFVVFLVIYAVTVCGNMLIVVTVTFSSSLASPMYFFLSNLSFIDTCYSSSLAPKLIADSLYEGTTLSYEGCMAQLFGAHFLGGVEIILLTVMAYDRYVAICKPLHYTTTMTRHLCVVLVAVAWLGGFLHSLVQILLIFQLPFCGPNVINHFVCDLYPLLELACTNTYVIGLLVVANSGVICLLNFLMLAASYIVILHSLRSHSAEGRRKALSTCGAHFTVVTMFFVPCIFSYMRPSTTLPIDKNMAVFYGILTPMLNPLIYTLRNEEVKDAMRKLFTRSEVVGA
# UniProt Q9EQB5, sequence (Q9EQB5 as listed by the source): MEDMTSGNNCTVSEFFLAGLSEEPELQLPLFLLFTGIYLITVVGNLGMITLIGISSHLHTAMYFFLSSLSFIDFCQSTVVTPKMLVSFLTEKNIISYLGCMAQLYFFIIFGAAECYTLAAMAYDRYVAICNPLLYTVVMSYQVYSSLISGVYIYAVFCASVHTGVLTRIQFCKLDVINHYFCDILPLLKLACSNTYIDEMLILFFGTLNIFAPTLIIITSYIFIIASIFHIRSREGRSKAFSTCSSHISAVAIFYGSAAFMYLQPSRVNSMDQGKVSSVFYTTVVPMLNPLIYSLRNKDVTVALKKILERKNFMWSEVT
smiles,measurement,setting,value
CCCCCC=O,odorant receptor agonist call,UniProt Q924H8,inactive
same,odorant receptor agonist call,UniProt Q99NH4,inactive
same,odorant receptor agonist call,UniProt Q9EPN9,inactive
same,odorant receptor agonist call,UniProt Q9R0K2,inactive
same,odorant receptor agonist call,UniProt Q9WU86,inactive
same,odorant receptor agonist call,UniProt Q9WVD9,inactive
same,odorant receptor agonist call,UniProt Q9WVN5,active
O=C([O-])CCCCCCC(=O)[O-].[H+].[H+],odorant receptor agonist call,UniProt Q924H8,inactive
same,odorant receptor agonist call,UniProt Q924X8,active
same,odorant receptor agonist call,UniProt Q99NH4,inactive
same,odorant receptor agonist call,UniProt Q9WU94,inactive
same,odorant receptor agonist call,UniProt Q9WVD7,inactive
CCCCCCO,odorant receptor agonist call,UniProt Q924H8,inactive
same,odorant receptor agonist call,UniProt Q924X8,inactive
same,odorant receptor agonist call,UniProt Q99NH4,inactive
same,odorant receptor agonist call,UniProt Q9EPN9,inactive
same,odorant receptor agonist call,UniProt Q9R0K2,inactive
same,odorant receptor agonist call,UniProt Q9WU86,inactive
same,odorant receptor agonist call,UniProt Q9WU94,inactive
same,odorant receptor agonist call,UniProt Q9WVD7,inactive
same,odorant receptor agonist call,UniProt Q9WVD9,inactive
same,odorant receptor agonist call,UniProt Q9WVN5,inactive
O=C([O-])CCCCCCCC(=O)[O-].[H+].[H+],odorant receptor agonist call,UniProt Q924H8,inactive
same,odorant receptor agonist call,UniProt Q924X8,active
same,odorant receptor agonist call,UniProt Q99NH4,inactive
same,odorant receptor agonist call,UniProt Q9WU94,active
same,odorant receptor agonist call,UniProt Q9WVD7,inactive
C1CCOCC1,odorant receptor agonist call,UniProt Q924H8,inactive
Cc1ccc2c(c1)OCC(=O)CO2,odorant receptor agonist call,UniProt Q924H8,inactive
CCCCCC=CCCC=O,odorant receptor agonist call,UniProt Q924H8,inactive
CC1CCCCCCCCCCCCC(=O)C1 (stereo unspecified),odorant receptor agonist call,UniProt Q9EQB5,inactive
